According to ChEMBL document CHEMBL1129987, “Structure-based design of nonpeptidic HIV protease inhibitors: the sulfonamide-substituted cyclooctylpyramones” (J Med Chem, 1997):

Tests used:
[1] = target: Human immunodeficiency virus type 1 protease (Human immunodeficiency virus 1) (UniProt Q72874); assay: Percentage inhibition against HIV-1 protease at 1 uM concentration of drug
[2] = target: Human immunodeficiency virus type 1 protease (Human immunodeficiency virus 1) (UniProt Q72874); assay: Percentage inhibition against HIV-1 protease at 1.1 uM concentration of drug
[3] = target: Human immunodeficiency virus type 1 protease (Human immunodeficiency virus 1) (UniProt Q72874); assay: Percentage inhibition against HIV-1 protease at 3 uM concentration of drug
[4] = target: Human immunodeficiency virus type 1 protease (Human immunodeficiency virus 1) (UniProt Q72874); assay: Percentage inhibition against HIV-1 protease at 10 uM concentration of drug
[5] = system: Human immunodeficiency virus 1; assay: Antiviral activity in HIV-1 infected H9 cells; assay type: functional; settings: Human immunodeficiency virus 1, H9; read-out: ED50 (the source's name)
In short: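 H9 cells infected with HIV-1 IIIB at MOI about 0.005, spun down (200g, 10 min), resuspended at 8 × 10^5 cells/mL in RPMI Complete and mixed with compound; final DMSO 0.1%, triplicate per concentration. After 5 days at 37 °C in 5% CO2, supernatant p24 antigen was measured by ELISA. ED50 is the drug amount that reduces p24 by 50% versus DMSO drug-free controls.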

[6] = target: Human immunodeficiency virus type 1 protease (Human immunodeficiency virus 1, UniProt Q72874); assay: Binding affinity against HIV-1 protease
[7] = Median cell culture toxic dose was evaluated against H9 cell line; assay type: ADME, cell-based; settings: human, H9 cells; read-out: CCTD50
[8] = Half-life was measured after intravenous administration of 2.5 mg/kg of drug in male Dawley rats; assay type: ADME, organism-based; parameters: dose 2.5 mg/kg, route intravenous; settings: Sprague-Dawley, rat, in vivo
[9] = Apparent volume of distribution was obtained after intravenous administration of 2.5 mg/kg of drug in male Dawley rats; assay type: ADME, organism-based; parameters: dose 2.5 mg/kg, route intravenous; settings: Sprague-Dawley, rat, in vivo, read-out: Vss
[10] = Oral bioavailability in rat (Sprague-Dawley) (male) (dose 5 mg/kg); assay type: ADME, organism-based; settings: in vivo
[11] = Maximum time taken by the drug to reach peak concentration after peroral administration of 5.0 mg/kg of drug in male Dawley rats; assay type: ADME, organism-based; parameters: dose 5 mg/kg, route oral; settings: Sprague-Dawley, rat, in vivo, po
[12] = Maximum concentration was measured after peroral administration of 5.0 mg/kg of drug in male Dawley rats; assay type: ADME, organism-based; parameters: dose 5 mg/kg, route oral; settings: Sprague-Dawley, rat, in vivo, po
[13] = Total plasma clearance value was obtained after intravenous administration of 2.5 mg/kg of drug in male Dawley rats; assay type: ADME, organism-based; parameters: dose 2.5 mg/kg, route intravenous; settings: Sprague-Dawley, rat

Row | Compound | EC50 [5] [µM] | Ki [6] [nM] | CC50 [7] [µM] | further results
1 | O=c1c2c(oc(O)c1C(c1cccc(N(S(=O)(=O)c3ccccc3)S(=O)(=O)c3ccccc3)c1)C1CC1)CCCCCC2 (stereo not drawn) |  |  |  | inhibition [1]: 10%
2 | O=c1c2c(oc(O)c1C(c1cccc(N(CCc3ccccc3)S(=O)(=O)c3ccccc3)c1)C1CC1)CCCCCC2 (stereo not drawn) |  |  |  | inhibition [2]: < 10%; inhibition [3]: < 10%
3 | CC(C)N(c1cccc(C(c2c(O)c3c(oc2=O)CCCCCC3)C2CC2)c1)S(=O)(=O)c1ccccc1 (stereo not drawn) |  |  |  | inhibition [2]: < 10%
4 | O=c1c2c(oc(O)c1C(c1cccc(N(Cc3ccccc3)S(=O)(=O)c3ccccc3)c1)C1CC1)CCCCCC2 (stereo not drawn) |  |  |  | inhibition [4]: < 10%; inhibition [2]: < 10%
5 | CC(C)C(c1cccc(NS(=O)(=O)c2cccc3cccnc23)c1)c1c(O)c2c(oc1=O)CCCCCC2 (stereo not drawn) | > 10 | 4.2 | > 30 | 
6 | Cn1cnc(S(=O)(=O)Nc2cccc(C(c3c(O)c4c(oc3=O)CCCCCC4)C3CC3)c2)c1 (stereo not drawn) | 2.7 | 1.6 | > 100 | 
7 | COC(=O)c1cccc(S(=O)(=O)Nc2cccc(C(c3c(O)c4c(oc3=O)CCCCCC4)C3CC3)c2)c1 (stereo not drawn) | 2.6 | 1.4 | > 30 | 
8 | Cc1cccc(S(=O)(=O)Nc2cccc(C(c3c(O)c4c(oc3=O)CCCCCC4)C3CC3)c2)c1 (stereo not drawn) | 4 | 5.3 | > 30 | 
9 | N#Cc1ccccc1S(=O)(=O)Nc1cccc(C(c2c(O)oc3c(c2=O)CCCCCC3)C2CC2)c1 (stereo not drawn) | > 10 | 7.4 | > 30 | 
10 | O=c1c2c(oc(O)c1C(c1cccc(NS(=O)(=O)c3ccc(Cl)c(Cl)c3)c1)C1CC1)CCCCCC2 (stereo not drawn) | 3.4 | 4.1 | > 30 | 
11 | O=c1c2c(oc(O)c1C(c1cccc(NS(=O)(=O)c3cccs3)c1)C1CC1)CCCCCC2 (stereo not drawn) | > 10 | 6.3 | > 30 | 
12 | NC(=O)c1ccc(S(=O)(=O)Nc2cccc(C(c3c(O)c4c(oc3=O)CCCCCC4)C3CC3)c2)cc1 (stereo not drawn) | 5.8 | 1.9 | > 30 | 
13 | O=c1c2c(oc(O)c1C(c1cccc(NS(=O)(=O)c3cccc4ccccc34)c1)C1CC1)CCCCCC2 (stereo not drawn) | 3.6 | 5.5 | > 30 | 
14 | CC(C)C(c1cccc(NS(=O)(=O)c2ccc(F)cc2)c1)c1c(O)c2c(oc1=O)CCCCCC2 (stereo not drawn) | > 10 | 11 | > 30 | 
15 | O=c1c2c(oc(O)c1C(c1cccc(NS(=O)(=O)c3cccc(Br)c3)c1)C1CC1)CCCCCC2 (stereo not drawn) | 3 | 2.6 | > 30 | 
16 | CCCC(c1cccc(NS(=O)(=O)c2ccc(Cl)cc2)c1)c1c(O)c2c(oc1=O)CCCCCC2 (stereo not drawn) | > 10 | 4 | > 30 | 
17 | O=c1c2c(oc(O)c1C(c1cccc(NS(=O)(=O)c3ccc(OC(F)(F)F)cc3)c1)C1CC1)CCCCCC2 (stereo not drawn) | 3.4 | 4 | > 30 | 
18 | O=c1c2c(oc(O)c1C(c1cccc(NS(=O)(=O)c3ccccn3)c1)C1CC1)CCCCCC2 (stereo not drawn) | 4.6 | 2.2 | > 30 | 
19 | O=c1c2c(oc(O)c1C(c1cccc(NS(=O)(=O)c3ncccn3)c1)C1CC1)CCCCCC2 (stereo not drawn) | 1.7 | 0.8 | > 30 | 

Row | Compound | EC50 [5] [µM] | Ki [6] [nM] | CC50 [7] [µM] | further results
20 | O=c1c2c(oc(O)c1C(c1cccc(N(CC3CC3)S(=O)(=O)c3ccccc3)c1)C1CC1)CCCCCC2 (stereo not drawn) |  |  |  | inhibition [2]: < 10%
21 | CCCC(c1cccc(NS(=O)(=O)c2cccc3cccnc23)c1)c1c(O)c2c(oc1=O)CCCCCC2 (stereo not drawn) | > 3 | 2.1 | > 30 | 
22 | Cn1cnc(S(=O)(=O)Nc2cccc([C@@H](c3c(O)c4c(oc3=O)CCCCCC4)C3CC3)c2)c1 | 2.1 | 0.045 | > 30 | half-life [8]: 2.4 h; Vd [9]: 0.2 L/kg; bioavailability [10]: 15%; Tmax [11]: 0.25 h; Cmax [12]: 0.64 µM; clearance [13]: 4.67 mL/min/kg
23 | O=c1c2c(oc(O)c1C(c1cccc(NS(=O)(=O)c3cccc(Cl)c3Cl)c1)C1CC1)CCCCCC2 (stereo not drawn) | > 3 | 7.6 | > 30 | 
24 | COc1ccc(S(=O)(=O)Nc2cccc(C(c3c(O)c4c(oc3=O)CCCCCC4)C3CC3)c2)cc1OC (stereo not drawn) | 4.1 | 6.8 | > 30 | 
25 | O=C(O)c1ccc(S(=O)(=O)Nc2cccc(C(c3c(O)c4c(oc3=O)CCCCCC4)C3CC3)c2)cc1 (stereo not drawn) | > 10 | 11 | > 30 | 
26 | O=c1c2c(oc(O)c1C(c1cccc(NS(=O)(=O)c3ccc(F)cc3F)c1)C1CC1)CCCCCC2 (stereo not drawn) | 4.2 | 4.1 | > 30 | 
27 | COc1ccc(S(=O)(=O)Nc2cccc(C(c3c(O)c4c(oc3=O)CCCCCC4)C3CC3)c2)cc1 (stereo not drawn) | 4.5 | 3.9 | > 30 | 
28 | CC(C)(C)c1ccc(S(=O)(=O)Nc2cccc(C(c3c(O)c4c(oc3=O)CCCCCC4)C3CC3)c2)cc1 (stereo not drawn) | > 10 | 32 | > 30 | 
29 | CCCCC(c1cccc(NS(=O)(=O)c2ccc(C#N)cc2)c1)c1c(O)c2c(oc1=O)CCCCCC2 (stereo not drawn) | 7.6 | 2.1 | > 30 | 
30 | O=c1c2c(oc(O)c1C(c1cccc(NS(=O)(=O)c3ccc(Cl)cc3)c1)C1CC1)CCCCCC2 (stereo not drawn) | 2 | 2.5 | > 30 | 
31 | CCCC(c1cccc(NS(=O)(=O)c2cccnc2)c1)c1c(O)c2c(oc1=O)CCCCCC2 (stereo not drawn) | > 10 | 2.2 | > 30 | 
32 | Cc1ccc(S(=O)(=O)Nc2cccc(C(c3c(O)c4c(oc3=O)CCCCCC4)C3CC3)c2)cc1 (stereo not drawn) | 3.6 | 3.3 | > 30 | 
33 | O=c1c2c(oc(O)c1C(c1cccc(NS(=O)(=O)c3cccc([N+](=O)[O-])c3)c1)C1CC1)CCCCCC2 (stereo not drawn) | 4.2 | 4.7 | > 30 | 
34 | O=c1c2c(oc(O)c1C(c1cccc(NS(=O)(=O)c3cnccn3)c1)C1CC1)CCCCCC2 (stereo not drawn) | 2 | 0.2 | > 30 | 
35 | O=c1c2c(oc(O)c1C(c1cccc(NS(=O)(=O)c3ccc(Cl)c(Cl)c3Cl)c1)C1CC1)CCCCCC2 (stereo not drawn) | 4.1 | 8.8 | > 30 | 
36 | CC(C)CC(c1cccc(NS(=O)(=O)c2ccc(C#N)cc2)c1)c1c(O)c2c(oc1=O)CCCCCC2 (stereo not drawn) | 6.1 | 1.5 | > 30 | 
37 | O=c1c2c(oc(O)c1[C@H](c1cccc(NS(=O)(=O)c3cccc4cccnc34)c1)C1CC1)CCCCCC2 | 1.3 | 0.4 | > 30 | half-life [8]: 1.8 h; Vd [9]: 0.15 L/kg; bioavailability [10]: 34%; Tmax [11]: 0.25 h; Cmax [12]: 6.2 µM; clearance [13]: 2.83 mL/min/kg
38 | O=c1c2c(oc(O)c1C(c1cccc(NS(=O)(=O)c3ccc(Br)cc3)c1)C1CC1)CCCCCC2 (stereo not drawn) | 3.2 | 2.1 | > 30 | 
